INS-1E ATP HTS: rescue of cytokine-induced death in INS-1E beta cells; 20,000 compounds, 0.1% hits; AID 488910; INS-1E cytokine-induced death, ATP luminescence, 48 h; normalised: neutral wells 0, positive control 100; protection from cytokine-induced ATP loss, % at 10 µM;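 active = mean replicate protection from cytokine-induced ATP loss at least 50% and at least 75% of replicates each reaching 50%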
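Test system: INS-1E rat cells | Quantity: 8000 cells per well | Medium: Phenol-red-free RPMI with 5% fetal bovine serum | Reagent: Cytokine cocktail of IFN-γ, TNF-α and IL-1β | Doses: One compound concentration, pin transfer | Timing: 48 h co-treatment, 10 min post-lysis read | Technique: Luminescent ATP assay (CellTiter-Glo)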
A1 apoptosis 2: A1 inhibition read as caspase activation; MEF A1-2A-BIM cells, caspase-Glo luminescence, 3 h; percent of clofoctol response, DMSO zero; caspase activation, % (no concentration beside the values); 24,000 tested, under 10 active; AID 2465; in the data active = caspase activation above about 5.9%
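system = A1-2A-BIM-expressing MEF cells | quantity = 2500 MEF cells/well | dosing = 50 nL compound per well, pinned | schedule = overnight cell settling, then 3 h compound exposure, 37 °C | signal = luminescence from DEVD-luciferin Caspase-Glo reagent, 1:1 in 50 mM HEPES, 1 h RT | read-out = Caspase-3/7 activation, seen as rise in luminescence signal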
T cruzi intra: inhibitors of intracellular Trypanosoma cruzi | intracellular Trypanosoma cruzi in host cells, plate reader | activity score (inhibition), % at 5.01 µM | 22,000 compounds, 4.9% hits | AID 651903; in the data active = activity score above about 55%;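 also: parasites and compound incubated about four days before reading; 0% = median of neutral control wells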
Numbers without * were called inactive. This excerpt belongs to a sample that is enriched for hits.

Screening C[C@H]1CN([C@@H](C)CO)C(=O)CCCn2nncc2CO[C@@H]1CN(C)S(=O)(=O)c1ccc(Oc2ccccc2)cc1 returned INS-1E ATP HTS 2, A1 apoptosis 2 1 and T cruzi intra 73*.
For COc1ccc(/C=N/NC(=O)CCCCCC(=O)Nc2ccccc2O)cc1OC the results were INS-1E ATP HTS 11 and T cruzi intra -3.
`C[C@@H]1CCCCO[C@H](CN(C)C(=O)Nc2ccc(F)cc2)[C@H](C)CN([C@H](C)CO)C(=O)c2cc(NC(=O)Cc3ccccc3)ccc2O1` gave A1 apoptosis 2 0.
For C[C@H]1CN([C@@H](C)CO)C(=O)c2cc(NS(C)(=O)=O)ccc2O[C@@H]1CN(C)C(=O)Nc1ccc(C(F)(F)F)cc1 the results were INS-1E ATP HTS 4, A1 apoptosis 2 0 and T cruzi intra -18.
`C[C@@H]1CN([C@H](C)CO)C(=O)Cc2cc(NC(=O)Cc3cn(C)c4ccccc34)ccc2O[C@@H]1CN(C)Cc1ccccc1` gave INS-1E ATP HTS -21 and T cruzi intra 52.
`C[C@H](CO)N1C[C@H](C)[C@@H](CN(C)Cc2ccc(C(=O)Nc3ccccc3N)cc2)Oc2c(cccc2N(C)C)C1=O` gave INS-1E ATP HTS -1, A1 apoptosis 2 3 and T cruzi intra 6.
C[C@@H]1CCCCO[C@H](CN(C)S(=O)(=O)c2cccs2)[C@@H](C)CN([C@H](C)CO)C(=O)c2cc(NS(C)(=O)=O)ccc2O1 was read as INS-1E ATP HTS 2, A1 apoptosis 2 0 and T cruzi intra 1.
C[C@@H]1CN([C@@H](C)CO)C(=O)c2cc(NS(=O)(=O)c3ccc(Cl)cc3)ccc2O[C@@H]1CN(C)CC1CCCCC1 was read as T cruzi intra 2.
COc1ccc(CN(C)C[C@@H]2OCCCC[C@@H](C)Oc3ccc(NC(=O)Nc4ccc(C(F)(F)F)cc4)cc3C(=O)N([C@H](C)CO)C[C@@H]2C)cc1 was read as INS-1E ATP HTS -32 and T cruzi intra 63*.
Screening C[C@@H]1CN([C@@H](C)CO)C(=O)c2cccc(NC(=O)c3ccncc3)c2O[C@H]1CN(C)Cc1ccc(C(F)(F)F)cc1 returned INS-1E ATP HTS 4, A1 apoptosis 2 0 and T cruzi intra 77*.
C[C@@H]1CN([C@H](C)CO)C(=O)c2cc(NS(=O)(=O)c3ccccc3)ccc2O[C@@H]1CN(C)Cc1ccc(Cl)c(Cl)c1 was read as INS-1E ATP HTS -2 and T cruzi intra -8.
For C[C@@H]1CN([C@@H](C)CO)C(=O)c2cc(NS(=O)(=O)c3ccc(F)cc3)ccc2O[C@H]1CN(C)S(=O)(=O)c1ccccc1 the results were INS-1E ATP HTS -10, A1 apoptosis 2 -1 and T cruzi intra 7.
`C[C@H]1CN([C@@H](C)CO)C(=O)c2cccc(NC(=O)c3nc4ccccc4s3)c2O[C@H]1CN(C)Cc1ccccc1` gave INS-1E ATP HTS -17 and T cruzi intra 12.
Screening Cc1noc(C)c1S(=O)(=O)Nc1ccc2c(c1)C(=O)N([C@H](C)CO)C[C@@H](C)[C@@H](CN(C)CC1CCCCC1)OCCCC[C@H](C)O2 returned A1 apoptosis 2 -1.
Cc1noc(C)c1S(=O)(=O)Nc1ccc2c(c1)CC(=O)N([C@H](C)CO)C[C@H](C)[C@H](CN(C)Cc1ccc(C(=O)Nc3ccccc3N)cc1)O2 was read as INS-1E ATP HTS 34 and T cruzi intra 76*.
For Cc1ccc(S(=O)(=O)N(C)C[C@H]2Oc3c(NC(=O)Nc4ccc(C(F)(F)F)cc4)cccc3C(=O)N([C@@H](C)CO)C[C@H]2C)cc1 the results were INS-1E ATP HTS -107, A1 apoptosis 2 -1 and T cruzi intra 79*.
`C[C@H](CO)N1C[C@H](C)[C@H](CN(C)C(=O)Nc2ccc(C(F)(F)F)cc2)Oc2ccc(NC(=O)Nc3ccc(C(F)(F)F)cc3)cc2C1=O` gave INS-1E ATP HTS -20 and T cruzi intra 74*.
Screening COc1ccc(S(=O)(=O)N(C)C[C@@H]2Oc3c(NC(=O)Nc4cccc5ccccc45)cccc3C(=O)N([C@@H](C)CO)C[C@H]2C)cc1 returned INS-1E ATP HTS 81*, A1 apoptosis 2 1 and T cruzi intra 9.
Screening C[C@H](CO)N1C[C@H](C)[C@H](CN(C)S(=O)(=O)c2ccc(F)cc2)Oc2c(NC(=O)CCCCCC(=O)Nc3ccccc3N)cccc2C1=O returned INS-1E ATP HTS 7 and T cruzi intra 63*.
C[C@@H]1CN([C@@H](C)CO)C(=O)Cc2cc(NC(=O)c3ccncc3)ccc2O[C@@H]1CN(C)Cc1ccc(C(=O)Nc2ccccc2N)cc1 was read as INS-1E ATP HTS -13, A1 apoptosis 2 2 and T cruzi intra 53.
`COC(=O)CCCCCCC(=O)N/N=C/c1cc(Br)cc(OC)c1O` gave INS-1E ATP HTS 32, A1 apoptosis 2 0 and T cruzi intra 26.
C[C@H](CO)N1C[C@H](C)[C@H](CN(C)CC2CCCCC2)Oc2ccc(NC(=O)Nc3cccc4ccccc34)cc2CC1=O was read as INS-1E ATP HTS 4 and T cruzi intra 61*.
`Cc1ccc(S(=O)(=O)Nc2ccc3c(c2)C(=O)N([C@@H](C)CO)C[C@@H](C)[C@@H](CN(C)Cc2ccc(C(F)(F)F)cc2)OCCCC[C@H](C)O3)cc1` gave A1 apoptosis 2 -1.
`Cc1noc(C)c1S(=O)(=O)Nc1ccc2c(c1)C(=O)N([C@H](C)CO)C[C@H](C)[C@@H](CN(C)C(=O)Nc1ccc(C(F)(F)F)cc1)O2` gave INS-1E ATP HTS 4 and T cruzi intra 7.
Screening CC(C)NC(=O)N(C)C[C@@H]1Oc2c(NC(=O)c3nc4ccccc4s3)cccc2C(=O)N([C@@H](C)CO)C[C@@H]1C returned INS-1E ATP HTS -3, A1 apoptosis 2 -1 and T cruzi intra 22.
`C[C@@H]1CN([C@H](C)CO)C(=O)Cc2cc(NC(=O)Cc3cn(C)c4ccccc34)ccc2O[C@H]1CN(C)Cc1ccc(C(F)(F)F)cc1` gave INS-1E ATP HTS 3, A1 apoptosis 2 0 and T cruzi intra 63*.
For C[C@H](CO)N1C[C@H](C)[C@H](CN(C)S(C)(=O)=O)OCCCC[C@H](C)Oc2ccc(NC(=O)Nc3ccc(F)cc3)cc2C1=O the results were A1 apoptosis 2 0.
`C[C@@H]1CN([C@@H](C)CO)C(=O)c2cccc(NC(=O)c3nc4ccccc4s3)c2O[C@H]1CN(C)S(=O)(=O)c1ccc(Cl)cc1` gave INS-1E ATP HTS -30 and T cruzi intra 32.
`C[C@H]1CN([C@@H](C)CO)C(=O)c2cccc(NC(=O)c3ccc(-c4nccs4)cc3)c2O[C@H]1CN(C)Cc1ccc(Cl)c(Cl)c1` gave INS-1E ATP HTS -47, A1 apoptosis 2 0 and T cruzi intra 62*.
C[C@H]1CN([C@@H](C)CO)C(=O)c2cccc(NC(=O)Nc3ccc(C(F)(F)F)cc3)c2O[C@H]1CN(C)C(=O)Nc1ccccc1 was read as INS-1E ATP HTS -84, A1 apoptosis 2 0 and T cruzi intra 13.
CN(C)CCCOc1ccc(/C=N/NC(=O)CCCCCCC(=O)Nc2ccccc2O)cc1 was read as INS-1E ATP HTS -3 and T cruzi intra 87*.
`C[C@@H]1CN([C@@H](C)CO)C(=O)c2cc(NC(=O)Nc3ccc4c(c3)OCO4)ccc2O[C@@H](C)CCCCO[C@H]1CN(C)Cc1ccc(C(F)(F)F)cc1` gave A1 apoptosis 2 -1.
For COc1ccc(S(=O)(=O)Nc2ccc3c(c2)C(=O)N([C@H](C)CO)C[C@H](C)[C@@H](CN(C)Cc2ccc(Cl)c(Cl)c2)OCCCC[C@H](C)O3)cc1 the results were A1 apoptosis 2 0.

Screening results: PubChem, Broad Institute
